# Measurements from different studies.
# Protocols differ between the studies behind these lines.
# Target: Cytoplasmic tyrosine-protein kinase BMX (BMX, Homo sapiens, UniProt P51813)
SMILES,test,setting,endpoint,value
CC(C)[C@H](CO)Nc1nc(Nc2cc(N)cc(Cl)c2)c2ncn(C(C)C)c2n1,"enzyme activity, inhibitor",0.5 µM,remaining activity,81.9%
CCN(CC)CCNC(=O)c1c(C)[nH]c(/C=C2\C(=O)Nc3ccc(F)cc32)c1C,"enzyme activity, inhibitor",10 µM,inhibition,41%
COc1cc2c(N3CCN(C(=O)Nc4ccc(OC(C)C)cc4)CC3)ncnc2cc1OCCCN1CCCCC1,cell-free assay,0.5 µM,remaining signal,109%
N#CC1c2c([nH]c3c(Cl)c(Cl)ccc23)C(=O)NC12CCCCC2 (racemic),"thermal stability, DSF",10 µM,ΔTm,-0.1 °C
CCOC(=O)c1cc2cc(-c3cc(C(=O)NCc4ccc(C(=O)O)cc4)nn3C)ccc2[nH]1,"cell-free assay, competition with immobilised ligand",0.1 µM,remaining binding,82%
Cn1c2c(Cl)c(Cl)ccc2c2cc[nH]c(=O)c21,"thermal stability, DSF",10 µM,ΔTm,0 °C
C=CC(=O)Nc1cc(Nc2nccc(Nc3cc(Cl)c(F)cc3C(C)(C)O)n2)c(OC)cc1N1CC[C@@H](N(C)C)C1,"enzyme activity, inhibitor",1 µM,inhibition,80%
COc1cc2nccc(Oc3ccc(NC(=S)NC(=O)c4ccccc4C)cc3)c2cc1OC,"enzyme activity, inhibitor",0.5 µM,remaining activity,30.6%
O=C(Nc1ccc(Oc2ccc(F)cc2)cc1)N1CCc2ncccc2[C@H]1c1ccc(F)cc1,"cell-free assay, competition with immobilised ligand",1 µM,remaining binding,100%
CCC1(CC)NC(=O)c2c(c3ccc(Cl)c(Cl)c3n2C)C1C#N (centres unmarked),"thermal stability, DSF",10 µM,ΔTm,0.1 °C
O=C1Nc2ccc(Cl)cc2C1=Cc1cc(Cl)c(O)c(Cl)c1,cell-free assay,0.5 µM,remaining signal,94.8%
COc1cc2ncnc(Nc3ccc(Oc4ccccc4)cc3C)c2cc1OC,"enzyme activity, inhibitor",1 µM,inhibition,35%
Cn1c2c(c3ccc(Cl)c(Cl)c31)C(C#N)C1(CCOCC1)NC2=O (centres unmarked),"thermal stability, DSF",10 µM,ΔTm,-0.3 °C
Cc1nc(N2CC[C@@H](O)C2)ncc1-c1cc(C(F)(F)F)cc2[nH]ncc12,"cell-free assay, competition with immobilised ligand",1 µM,remaining binding,100%
CCCS(=O)(=O)Nc1ccc(F)c(C(=O)c2c[nH]c3ncc(-c4ccc(Cl)cc4)cc23)c1F,"enzyme activity, inhibitor",1 µM,inhibition,< 20%
O=C(NCc1ncc(C(F)(F)F)cc1Cl)c1ccc2c(c1)C1(CCS(=O)(=O)CC1)[C@H](C1CC1)N2S(=O)(=O)c1ccc(F)cc1,"cell-free assay, competition with immobilised ligand",1 µM,remaining binding,100%
Nc1[nH]nc2nnc(-c3c(-c4ccccc4)nn4ccccc34)cc12,"enzyme activity, inhibitor",0.5 µM,remaining activity,84.4%
Cc1ccc(NC(=O)c2ccc(C)c(C(F)(F)F)c2)cc1C#Cc1nn(C2CCC(O)CC2)c2ncnc(N)c12 (centres unmarked),cell-free assay,10 µM,remaining signal,-1%
CNC(=O)c1cc(Oc2ccc(NC(=O)Nc3ccc(Cl)c(C(F)(F)F)c3)cc2)ccn1,"enzyme activity, inhibitor",0.3 µM,inhibition,-3%
O=c1cc(-c2cccc3c2Sc2ccccc2S3)oc(N2CCOCC2)c1,"enzyme activity, inhibitor",0.5 µM,remaining activity,112%
CN(C)C1CCN(CC#Cc2nn(C3CCCC3)c3nc(NCc4ccccc4)ncc23)C1 (centres unmarked),"enzyme activity, inhibitor, FRET",0.1 µM,inhibition,11%
FC(F)(F)c1ccc(/C=C/c2nc(COc3ccc(CCCCn4ccnn4)cc3)co2)cc1,"enzyme activity, inhibitor",0.5 µM,remaining activity,99%
CC1=C(C#N)[C@@H](c2ccc3[nH]nc(C)c3c2)C(C#N)=C(c2ccc(Cl)cc2)N1,"cell-free assay, competition with immobilised ligand",1 µM,remaining binding,100%
c1nc2c(Nc3ccc4c(c3)OCCO4)nc(Nc3ccc4c(c3)OCCO4)nc2[nH]1,"enzyme activity, inhibitor",10 µM,activity vs control,9.7%
Cn1c2c(c3ccc(Cl)c(Cl)c31)C(C#N)C1(CCCCC1)NC2=O (racemic),"thermal stability, DSF",10 µM,ΔTm,0.1 °C
CC(=O)N1CCC(c2ccc(C(=O)NC(=N)N)cc2C(F)(F)F)CC1,"cell-free assay, competition with immobilised ligand",1 µM,remaining binding,100%
Cc1cc(NC(=O)c2cccc3cc(-c4cccc5[nH]nc(N)c45)ccc23)ccc1F,"enzyme activity, inhibitor",0.1 µM,activity vs control,108%
Cc1ccc(Nc2nccc(N(C)c3ccc4c(C)n(C)nc4c3)n2)cc1S(N)(=O)=O,"enzyme activity, inhibitor",0.3 µM,inhibition,8%
CS(=O)(=O)c1cc(C2(NC(=O)c3cncc4c3cnn4-c3ccc(F)cc3)CC2)ccn1,"cell-free assay, competition with immobilised ligand",1 µM,remaining binding,100%
Cn1cncc1C1=CN(c2ncnc3[nH]cnc23)CCS1,"enzyme activity, inhibitor, radiometric",50 nM,inhibition,13.9%
C[C@@H](N)[C@H]1CC[C@H](C(=O)Nc2ccncc2)CC1,"enzyme activity, inhibitor",0.5 µM,remaining activity,91.2%
CC(=O)C1=C(C)N(c2cccc(C(F)(F)F)c2)C(=O)N[C@@H]1c1ccc(C#N)nc1,"cell-free assay, competition with immobilised ligand",1 µM,remaining binding,97.4%
